Data on six compounds can be found in ChEMBL document CHEMBL5104176 (J Med Chem, 2022).

The target of assay [1] is T1, D(4) dopamine receptor (Homo sapiens, UniProt P21917).
T1 sequence (P21917 whole entry): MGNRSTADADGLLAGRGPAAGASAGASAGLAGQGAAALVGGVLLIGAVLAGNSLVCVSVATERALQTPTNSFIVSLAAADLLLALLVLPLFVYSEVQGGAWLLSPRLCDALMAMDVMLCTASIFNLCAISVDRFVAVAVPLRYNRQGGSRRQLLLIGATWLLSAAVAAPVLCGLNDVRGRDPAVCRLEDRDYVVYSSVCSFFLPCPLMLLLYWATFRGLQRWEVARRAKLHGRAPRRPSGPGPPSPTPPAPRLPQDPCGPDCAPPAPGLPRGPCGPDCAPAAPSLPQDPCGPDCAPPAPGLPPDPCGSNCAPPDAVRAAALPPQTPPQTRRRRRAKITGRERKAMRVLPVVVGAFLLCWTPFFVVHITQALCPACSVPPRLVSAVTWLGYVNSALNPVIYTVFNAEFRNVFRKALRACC
Nature of the assay: Displacement of [3H]N-methylspiperone from human D4.4 receptor expressed in HEK293T cell membrane incubated for 1 hr by MicroBeta scintillation counting method. The format is cell membranes. (In a radioligand displacement assay an active substance lowers the binding of a labelled ligand.)

Assay [2] concerns the target D(3) dopamine receptor (Homo sapiens, UniProt P35462). Put plainly: Displacement of [3H]N-methylspiperone from human D3R receptor expressed in HEK293T cell membrane incubated for 1 hr by MicroBeta scintillation counting method. The format is cell membranes. In outline:
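Membranes from stably transfected HEK293 cells (hD2L, hD3 or hD4.4), 20 μg (D2, D3) or 30 μg (D4) protein/well. Incubated 1 h at room temperature in EBSS binding buffer, pH 7.4, with 0.4 nM [3H]N-methylspiperone and 10 half-log dilutions in triplicate. 10 μM (+)-butaclamol defines nonspecific binding. GF filtration, scintillation counting. Ki by Cheng–Prusoff from ≥3 experiments; selectivity is the Ki ratio.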

The target in assay [3] is T1, D(4) dopamine receptor. Nature of the assay: Antagonist activity at D4R (unknown origin) expressed in human HEK293T cells assessed as inhibition of dopamine-induced beta arrestin-2 recruitment pretreated for 10 mins followed by dopamine addition and measured after 2.5 mins by BRET assay. The format is functional, cell-based.
Assay [4] concerns the target T2, D(4) dopamine receptor (Homo sapiens) (UniProt P21917).
T2 sequence (whole entry): T1 sequence (P21917 whole entry)
Nature of the assay: Agonist activity at D4R (unknown origin) expressed in human HEK293T cells assessed as beta arrestin-2 recruitment measured after 2.5 mins by BRET assay relative to control. The format is functional, cell-based. A digest of the protocol: (§1)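 Transiently transfected HEK293T cells (15 μg plasmid cDNA, polyethyleneimine, 6 h, assayed after 48 h). Gαi1 or GαoA fused to RLuc8 and Gγ2 to mVenus for G protein activation; D4 receptor fused to RLuc8 and β-arrestin to mVenus for recruitment. About 2×10^5 cells/well in PBS with 0.1% glucose and 200 μM Na bisulfite. Coelenterazine H 5 μM. Read 530/485 nm; RLuc8-only background subtracted.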
On the technique in general: Activated receptors often draw arrestin, which recruitment assays turn into a signal.

Assay [5] in a line: Selectivity ratio of Ki for displacement of [3H]N-methylspiperone from human D2L receptor expressed in HEK293T cell membrane to Ki for displacement of [3H]N-methylspiperone from human D4.4 receptor expressed in HEK293T cell membrane.
In assay [6] the test system is U-251. Put plainly: Cytotoxicity against human U-251 cells assessed as reduction in cell viability at 10 uM incubated for 24 hrs by MTS assay. The class given is functional, cell-based. In outline:
(§2)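 Cells seeded at 5,000/well and grown to 80% confluence: T98 and U251 in EMEM with 10% serum; GSC#83 as spheres in serum-free DMEM/F12 with EGF and bFGF. Treated 24 h at 5–50 μM in DMSO, with a DMSO vehicle control. MTS reagent added and formazan absorbance read at 490 nm. n = 6; two-way ANOVA.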
On the technique in general: Formazan colour is commonly taken as a measure of viable cells.

The test system of assay [7] is GSC#83. Nature of the assay: Cytotoxicity against human GSC#83 cells assessed as reduction in cell viability at 5 to 50 uM incubated for 24 hrs by MTS assay. The format is functional, cell-based. The note with it: dose 5-50 µM. In outline: as §2
Assay [8] concerns T98G. Put plainly: Cytotoxicity against human T98G cells assessed as reduction in cell viability at 5 to 50 uM incubated for 24 hrs by MTS assay. The note with it: dose 5-50 µM. The class given is functional, cell-based. A digest of the protocol:
as §2

Assay [9] deals with U-251. Put plainly: Cytotoxicity against human U-251 cells assessed as reduction in cell viability at 5 to 50 uM incubated for 24 hrs by MTS assay. The note with it: dose 5-50 µM. The format is functional, cell-based. In outline: as §2
Assay [10] has as its system GSC#83. Put plainly: Cytotoxicity against human GSC#83 cells assessed as reduction in cell viability at 10 uM incubated for 24 hrs by MTS assay. The class given is functional, cell-based. In outline: as §2
For assay [11], the target named is T1, D(4) dopamine receptor. Nature of the assay: Partial agonist activity at D4R (unknown origin) expressed in human HEK293T cells assessed as G0 protein activation measured after 2.5 mins by BRET assay. The class given is functional, cell-based. A digest of the protocol:
as §1

In assay [12] the test system is T98G. Put plainly: Cytotoxicity against human T98G cells assessed as reduction in cell viability at 10 uM incubated for 24 hrs by MTS assay. The format is functional, cell-based. In outline: as §2
Assay [13] concerns the target T1, D(4) dopamine receptor. Put plainly: Partial agonist activity at D4R (unknown origin) expressed in human HEK293T cells assessed as Gi protein activation measured after 2.5 mins by BRET assay. The format is functional, cell-based. In outline:
as §1

Assay [14] is described as follows: Selectivity ratio of Ki for displacement of [3H]N-methylspiperone from human D3R expressed in HEK293T cell membrane to Ki for displacement of [3H]N-methylspiperone from human D4.4 receptor expressed in HEK293T cell membrane.
The target of assay [15] is T2, D(4) dopamine receptor (Homo sapiens). Nature of the assay: Partial agonist activity at D4R (unknown origin) expressed in human HEK293T cells assessed as Gi protein activation measured after 2.5 mins by BRET assay relative to control. The class given is functional, cell-based. In outline:
as §1

Assay [16] shares this target. Nature of the assay: Partial agonist activity at D4R (unknown origin) expressed in human HEK293T cells assessed as G0 protein activation measured after 2.5 mins by BRET assay relative to control. The conditions noted are these: filed as partial agonist. The class given is functional, cell-based. A digest of the protocol:
as §1

Assay [17] concerns the target D(2) dopamine receptor (Homo sapiens, UniProt P14416). Nature of the assay: Displacement of [3H]N-methylspiperone from human D2L receptor expressed in HEK293T cell membrane incubated for 1 hr by MicroBeta scintillation counting method. The format is cell membranes. A digest of the protocol:
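Membranes from stably transfected HEK293 cells (hD2L, hD3 or hD4.4), 20 μg (D2, D3) or 30 μg (D4) protein/well. Incubated 1 h at room temperature in EBSS binding buffer, pH 7.4, with 0.4 nM [3H]N-methylspiperone and 10 half-log dilutions in triplicate. 10 μM (+)-butaclamol defines nonspecific binding. GF filtration, scintillation counting.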

The target in assay [18] is T1, D(4) dopamine receptor. Nature of the assay: Displacement of [3H]7-OH-DPAT from human D4.4 receptor expressed in HEK293T cell membrane incubated for 1.5 hrs by MicroBeta scintillation counting method. The format is cell membranes. In outline:
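Fresh membranes from HEK293 cells stably expressing hD4.4 (about 50–60 μg protein/well) in 50 mM Tris, 10 mM MgCl2, 1 mM EDTA, pH 7.4. Radioligand was 3 nM final; incubation 1.5 h at room temperature. Nonspecific binding was set with 10 μM (+)-butaclamol; DMSO was 3% final. Ten half-log dilutions were run in triplicate, then filtered. Ki came from IC50 by Cheng–Prusoff, from at least three independent experiments.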

Assay [19] concerns the target T1, D(4) dopamine receptor. Put plainly: Antagonist activity at D4R (unknown origin) expressed in human HEK293T cells assessed as inhibition of dopamine-induced G0 protein activation pretreated for 10 mins followed by dopamine addition and measured after 2.5 mins by BRET assay. The class given is functional, cell-based.
Assay [20] deals with T2, D(4) dopamine receptor (Homo sapiens). Nature of the assay: Agonist activity at D4R (unknown origin) expressed in human HEK293T cells assessed as G0 protein activation measured after 2.5 mins by BRET assay relative to control. The class given is functional, cell-based. In outline: as §1
Assay [21] shares this target. Nature of the assay: Agonist activity at D4R (unknown origin) expressed in human HEK293T cells assessed as Gi protein activation measured after 2.5 mins by BRET assay relative to control. The class given is functional, cell-based. A digest of the protocol: as §1
In assay [22] the target is T1, D(4) dopamine receptor. Put plainly: Antagonist activity at D4R (unknown origin) expressed in human HEK293T cells assessed as inhibition of dopamine-induced Gi protein activation pretreated for 10 mins followed by dopamine addition and measured after 2.5 mins by BRET assay. The class given is functional, cell-based.
Assay [23] has as its target T1, D(4) dopamine receptor. Put plainly: Agonist activity at D4R (unknown origin) expressed in human HEK293T cells assessed as beta arrestin-2 recruitment measured after 2.5 mins by BRET assay. The class given is functional, cell-based. A digest of the protocol: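 HEK293T cells transiently co-transfected with D4 receptor–RLuc8 and β-arrestin–mVenus using PEI, then harvested after 48 h. Cells were resuspended in PBS with 0.1% glucose and 200 μM Na bisulfite, at about 2×10^5 cells/well. Coelenterazine H (5 μM) was added, and ligands 2 min later. Emission was read at 485 and 530 nm 2.5 min after ligand. Net BRET was taken after subtracting the RLuc8-alone background; dose–response curves were fitted.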

The source made the active and inactive calls. The rule behind the calls is not given here.

Chain of D(2) dopamine receptor (P14416 whole entry): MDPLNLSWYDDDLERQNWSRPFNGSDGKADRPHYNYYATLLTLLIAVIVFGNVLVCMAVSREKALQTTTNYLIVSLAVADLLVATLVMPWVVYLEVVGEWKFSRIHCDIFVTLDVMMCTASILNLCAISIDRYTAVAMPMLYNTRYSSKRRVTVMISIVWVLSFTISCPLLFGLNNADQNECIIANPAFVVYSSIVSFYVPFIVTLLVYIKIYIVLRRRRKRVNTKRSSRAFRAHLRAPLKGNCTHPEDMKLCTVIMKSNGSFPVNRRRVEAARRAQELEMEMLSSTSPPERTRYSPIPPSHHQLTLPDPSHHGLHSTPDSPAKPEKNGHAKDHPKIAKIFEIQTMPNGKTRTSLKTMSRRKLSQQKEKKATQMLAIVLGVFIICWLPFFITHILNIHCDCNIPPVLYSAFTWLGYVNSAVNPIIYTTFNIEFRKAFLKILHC
Chain of D(3) dopamine receptor (P35462 whole entry): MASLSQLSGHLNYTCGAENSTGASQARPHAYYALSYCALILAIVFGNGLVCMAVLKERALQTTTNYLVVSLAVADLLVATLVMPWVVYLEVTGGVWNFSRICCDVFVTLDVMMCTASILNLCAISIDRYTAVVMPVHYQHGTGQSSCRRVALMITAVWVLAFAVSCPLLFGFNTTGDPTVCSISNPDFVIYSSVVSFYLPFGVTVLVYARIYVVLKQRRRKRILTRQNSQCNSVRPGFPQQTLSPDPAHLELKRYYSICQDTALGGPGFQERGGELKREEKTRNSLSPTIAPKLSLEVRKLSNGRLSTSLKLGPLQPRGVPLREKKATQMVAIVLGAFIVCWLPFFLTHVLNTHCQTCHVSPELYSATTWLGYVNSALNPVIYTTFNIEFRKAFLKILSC

As a reminder, the Ki is the dissociation constant of the complex between target and ligand, obtained from inhibition or displacement. Read a high Ki as lower affinity. By IC50 is commonly meant the concentration that inhibits the measured activity by half. What is called Emax is the greatest response seen or fitted, relative to the assay's reference. As usually defined, the EC50 is the concentration at which the effect is half-maximal. Regarding `O=C1CCc2ccccc2N1CCCN1CCN(c2ccccn2)CC1`, the Ki in assay [1] was 2.24 nM; in [2], 2570 nM; in [17], 2750 nM. Also, the IC50 in [3] was 67.6 nM. Besides, the results for the Emax in [4], in assay [15] and in assay [16] were 0%, 26.6% and 46.2%, respectively. For the same compound, the Ratio Ki in [5] turned out to be 1230; in assay [14] it was 1150. The result in assay [6], in [7], in assay [8], in assay [9], in assay [10] and in assay [12] was Active. Besides, the EC50 in [11] is 8.51 nM; in assay [13] it was 12.3 nM.

In the case of `O=C1CCc2ccccc2N1CCCN1CCN(c2cccc(Cl)c2)CC1`, the Ki in assay [18] was 0.776 nM; in assay [1], 1.05 nM; in assay [2], 282 nM; in assay [17] it was 759 nM. For the same compound, the Ratio Ki in [5] stood at 724; in assay [14] it was 269.

For the compound `Cc1ccc(N2CCN(CCCN3C(=O)CCc4ccccc43)CC2)cc1`, the inhibition constant Ki in [1] is 0.977 nM; in assay [2], 1700 nM; in [17] it was 5130 nM. The figures for the 50% inhibitory concentration (IC50) in assay [3], in assay [19] and in assay [22] were 1230 nM, 331 nM and 110 nM, respectively. Also, the Emax was -30.2% in assay [4], 0% in assay [20] and 0% in assay [21]. Besides, the values for the Ratio Ki in [5] and in assay [14] were 5250 and 1740, respectively. In assay [23], the EC50 was 16.2 nM.

As for `O=C1CCc2ccccc2N1CCCN1CCN(c2ccccc2Cl)CC1`, the Ki in [18] is 0.513 nM; in assay [1], 0.603 nM; in [2] it was 60.3 nM; in [17], 138 nM. Moreover, the Ratio Ki is 229 in [5] and 100 in [14].

Consider `O=C1CCc2ccccc2N1CCCN1CCN(c2ccc(Cl)cc2)CC1`, for which the Ki in assay [18] was 1.48 nM; in [1], 0.661 nM; in assay [2] it was 2450 nM; in assay [17], 5500 nM. For the same compound, the IC50 is 10500 nM in [3], 380 nM in assay [19] and 251 nM in assay [22]. Moreover, the Emax in [4] was -43.4%; in [20], 0%; in [21] it was 0%. Further, the Ratio Ki in [5] came out at 8320; in assay [14], 3720. In addition, the result in [6], in [7], in [8], in [9], in [10] and in assay [12] was Active. In addition, the EC50 in [23] was 51.3 nM.

On to `COc1ccc(N2CCN(CCCN3C(=O)CCc4ccccc43)CC2)cc1`, for which the Ki in assay [1] is 6.92 nM; in [2], 8320 nM; in [17], 20900 nM. Besides, the IC50 was 389 nM in [3], 107 nM in assay [19] and 269 nM in assay [22]. Besides, the Emax in assay [4], in assay [20] and in [21] was 0% each time. For the same compound, the figures for the Ratio Ki in [5] and in assay [14] were 3020 and 1200, respectively.
